Measured values taken from ChEMBL document CHEMBL5236662, “Synthesis and biological evaluation of tert-butyl ester and ethyl ester prodrugs of L-γ-methyleneglutamic acid amides for cancer” (Bioorg Med Chem, 2023).

Assays:
MCF7 [1] = assay: Antiproliferative activity against human MCF7 cells assessed as inhibition of cell growth incubated for 72 hrs by Hoechst 33342/propidium iodide staining based fluorescence analysis; type: functional; settings: MCF7, 72 h
SK-BR-3 = assay: Antiproliferative activity against human SK-BR-3 cells assessed as inhibition of cell growth incubated for 72 hrs by Hoechst 33342/propidium iodide staining based fluorescence analysis; type: functional; settings: SK-BR-3, 72 h
MDA-MB-231 = assay: Antiproliferative activity against human MDA-MB-231 cells assessed as inhibition of cell growth incubated for 72 hrs by Hoechst 33342/propidium iodide staining based fluorescence analysis; type: functional; settings: MDA-MB-231, 72 h
[2] = (§1) Cytotoxicity against human MCF-10A cells assessed as inhibition of cell growth incubated for 72 hrs by Hoechst 33342/propidium iodide staining based fluorescence analysis; type: toxicity; settings: human, MCF-10A cells
[3] = Antiproliferative activity against human BNC3 cells assessed as inhibition of cell growth incubated for 72 hrs by CCK-8 assay; type: functional, cell-based; settings: BNC3, 72 h
Summary of the method: (§2)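 Primary patient-derived glioblastoma lines were grown in RPMI 1640 with 10% FBS. Cells were seeded at 3,000 per well and dosed 24 h later at 10, 50, 100, 200 and 300 μM for 24 or 72 h, with BiCNU as control. CCK-8 was added and OD450 read after 2 h at 37 °C. Data are % cell survival, from 3 independent replicates.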

[4] = Antiproliferative activity against human BNC6 cells assessed as inhibition of cell growth incubated for 72 hrs by CCK-8 assay; type: functional, cell-based; settings: BNC6, 72 h; summary of the method: as §2
MCF-10A [5] = assay: (§3) Cytotoxicity against human MCF-10A cells assessed as inhibition of cell growth incubated for 24 hrs by Hoechst 33342/propidium iodide staining based fluorescence analysis; type: toxicity; settings: mcf-10a
MCF7 [6] = assay: Antiproliferative activity against human MCF7 cells assessed as inhibition of cell growth incubated for 24 hrs by Hoechst 33342/propidium iodide staining based fluorescence analysis; type: functional; settings: MCF7, 24 h
[7] = as §3; type: toxicity; settings: human, MCF-10A cells
BNC3 = assay: Antiproliferative activity against human BNC3 cells assessed as suppression of cell growth incubated for 24 to 72 hrs by CCK-8 assay; type: functional, cell-based; settings: dose 10-300 µM, time 24-72 hrs; summary of the method: as §2
BNC6 = assay: Antiproliferative activity against human BNC6 cells assessed as suppression of cell growth incubated for 24 to 72 hrs by CCK-8 assay; type: functional, cell-based; settings: dose 10-300 µM, time 24-72 hrs; summary of the method: as §2
[8] = Antiproliferative activity against human WSU-HN30 cells assessed as inhibition of cell growth incubated for 72 hrs by CCK-8 assay; type: functional, cell-based; settings: WSU-HN30, 72 h
Summary of the method: (§4)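 Radiotherapy-resistant HNSCC lines were used: HN30 from pharynx SCC and HN31 from a lymph-node metastasis of the same patient. Cells in RPMI 1640 with 10% FBS were seeded at 3,000 per well and treated 24 h later with 10–300 μM (5 levels) for 24 or 72 h, with cisplatin as control. CCK-8 was read at OD450 after 2 h. Data are % survival, n = 3 independent experiments.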

[9] = Antiproliferative activity against human WSU-HN31 cells assessed as inhibition of cell growth incubated for 72 hrs by CCK-8 assay; type: functional, cell-based; settings: WSU-HN31, 72 h; summary of the method: as §4
WSU-HN30 = assay: Antiproliferative activity against human WSU-HN30 cells assessed as suppression of cell growth incubated for 24 to 72 hrs by CCK-8 assay; type: functional, cell-based; settings: dose 10-300 µM, time 24-72 hrs; summary of the method: as §4
WSU-HN31 = assay: Antiproliferative activity against human WSU-HN31 cells assessed as suppression of cell growth incubated for 24 to 72 hrs by CCK-8 assay; type: functional, cell-based; settings: dose 10-300 µM, time 24-72 hrs; summary of the method: as §4
MCF-10A [10] = assay: as §1; type: toxicity; settings: mcf-10a

Row | Compound | IC50 (MCF7 [1]) [µM] | IC50 (SK-BR-3) [µM] | IC50 (MDA-MB-231) [µM] | IC50 at 72 h [2] [µM] | also measured
1 | O=NN(CCCl)C(=O)NCCCl [CARMUSTINE] |  |  |  |  | IC50 [3]: 157 µM; IC50 [4]: 160 µM
2 | C=C(C[C@H](N)C(=O)O)C(=O)Nc1ccc(Cl)cc1 |  |  |  | > 1000 | IC50 at 24 h [7]: > 1000 µM
3 | C=C(C[C@H](NC(=O)OC(C)(C)C)C(=O)OC(C)(C)C)C(=O)NCc1ccc([N+](=O)[O-])cc1 | > 1000 | < 1000 | < 1000 | > 1000 | 
4 | C=C(C[C@H](N)C(=O)O)C(=O)N1CCCCC1 |  |  |  | > 1000 | Activity (BNC3): Dose-Dependent Effect; Activity (BNC6): Dose-Dependent Effect; IC50 [3]: 158 µM; IC50 [4]: 199 µM; IC50 [8]: 97 µM; IC50 [9]: 207 µM; Activity (WSU-HN30): Dose-Dependent Effect; Activity (WSU-HN31): Dose-Dependent Effect; IC50 at 24 h [7]: > 1000 µM
5 | C=C(C[C@H](N)C(=O)O)C(=O)NCc1ccc([N+](=O)[O-])cc1 |  |  |  | > 1000 | Activity (BNC3): Dose-Dependent Effect; Activity (BNC6): Dose-Dependent Effect; IC50 [3]: 156 µM; IC50 [4]: 180 µM; IC50 [8]: 91.8 µM; IC50 [9]: 194 µM; Activity (WSU-HN30): Dose-Dependent Effect; Activity (WSU-HN31): Dose-Dependent Effect; IC50 at 24 h [7]: > 1000 µM
6 | C=C(C[C@H](NC(=O)OC(C)(C)C)C(=O)OC(C)(C)C)C(=O)Nc1ccc(F)cc1 | > 1000 | < 1000 | < 1000 |  | IC50 (MCF-10A [10]): < 1000 µM
7 | C=C(C[C@H](NC(=O)OC(C)(C)C)C(=O)OCC)C(=O)Nc1ccc(Cl)cc1 | > 1000 | < 1000 | > 1000 | > 1000 | 
8 | C=C(C[C@H](N)C(=O)O)C(=O)NCc1ccccc1 |  |  |  | > 1000 | Activity (BNC3): Dose-Dependent Effect; Activity (BNC6): Dose-Dependent Effect; IC50 [3]: 171 µM; IC50 [4]: 188 µM; IC50 [8]: 119 µM; IC50 [9]: 199 µM; Activity (WSU-HN30): Dose-Dependent Effect; Activity (WSU-HN31): Dose-Dependent Effect; IC50 at 24 h [7]: > 1000 µM; IC50 (MCF7 [6]): > 1000 µM
9 | C=C1C[C@@H](C(=O)OCC)N(C(=O)OC(C)(C)C)C1=O | > 1000 | > 1000 | > 1000 | > 1000 | 
10 | C=C(C[C@H](N)C(=O)O)C(=O)Nc1ccc(F)cc1 |  |  |  | > 1000 | Activity (BNC3): Dose-Dependent Effect; Activity (BNC6): Dose-Dependent Effect; IC50 [3]: 182 µM; IC50 [4]: 194 µM; IC50 [8]: 220 µM; IC50 [9]: 202 µM; Activity (WSU-HN30): Dose-Dependent Effect; Activity (WSU-HN31): Dose-Dependent Effect; IC50 at 24 h [7]: > 1000 µM
11 | C=C(C[C@H](NC(=O)OC(C)(C)C)C(=O)OCC)C(=O)Nc1ccccc1 | > 1000 | > 1000 | > 1000 | > 1000 | 
12 | C=C1C[C@@H](C(=O)OC(C)(C)C)N(C(=O)OC(C)(C)C)C1=O | > 1000 | > 1000 | < 1000 | > 1000 | 
13 | C=C(C[C@H](N)C(=O)O)C(=O)NC1CC1 |  |  |  | > 1000 | Activity (BNC3): Dose-Dependent Effect; Activity (BNC6): Dose-Dependent Effect; IC50 [3]: 171 µM; IC50 [4]: 187 µM; IC50 [8]: 105 µM; IC50 [9]: 196 µM; Activity (WSU-HN30): Dose-Dependent Effect; Activity (WSU-HN31): Dose-Dependent Effect; IC50 at 24 h [7]: > 1000 µM
14 | C=C1C[C@@H](C(=O)OCC)NC1=O | > 1000 | > 1000 | > 1000 | > 1000 | 
15 | C=C(C[C@H](N)C(=O)O)C(N)=O |  |  |  | > 1000 | IC50 at 24 h [7]: > 1000 µM
16 | C=C(C[C@H](NC(=O)OC(C)(C)C)C(=O)OC(C)(C)C)C(N)=O | < 1000 | < 1000 | > 1000 | > 1000 | 
17 | C=C(C[C@H](NC(=O)OC(C)(C)C)C(=O)OCC)C(N)=O | > 1000 | < 1000 | < 1000 | > 1000 | 
18 | C=C(C[C@H](NC(=O)OC(C)(C)C)C(=O)OC(C)(C)C)C(=O)N1CCCCC1 | < 1000 | < 1000 | < 1000 | > 1000 | 
19 | C=C(C[C@H](N)C(=O)O)C(=O)Nc1ccccc1 |  |  |  | > 1000 | Activity (BNC3): Dose-Dependent Effect; Activity (BNC6): Dose-Dependent Effect; IC50 [3]: 218 µM; IC50 [4]: 210 µM; IC50 [8]: 92.9 µM; IC50 [9]: 199 µM; Activity (WSU-HN30): Dose-Dependent Effect; Activity (WSU-HN31): Dose-Dependent Effect; IC50 at 24 h [7]: > 1000 µM; IC50 (MCF7 [6]): > 1000 µM

More lines, main results first:

Row | IC50 (MCF7 [1]) [µM] | IC50 (SK-BR-3) [µM] | IC50 (MDA-MB-231) [µM] | Compound | IC50 at 72 h [2] [µM] | also measured
20 | > 1000 | < 1000 | < 1000 | C=C(C[C@H](NC(=O)OC(C)(C)C)C(=O)OC(C)(C)C)C(=O)NCc1ccc(F)cc1 | > 1000 | 
21 | < 1000 | < 1000 | < 1000 | O=C(c1cc(Cc2n[nH]c(=O)c3ccccc23)ccc1F)N1CCN(C(=O)C2CC2)CC1 [OLAPARIB] | > 1000 | IC50 (MCF-10A [5]): > 1000 µM; IC50 (MCF7 [6]): > 1000 µM
22 | > 1000 | < 1000 | > 1000 | C=C(C[C@H](NC(=O)OC(C)(C)C)C(=O)OCC)C(=O)NCc1ccc(F)cc1 | > 1000 | 
23 | > 1000 | < 1000 | < 1000 | C=C(C[C@H](NC(=O)OC(C)(C)C)C(=O)OC(C)(C)C)C(=O)NCc1ccccc1 | > 1000 | 
24 | > 1000 | > 1000 | < 1000 | C=C1C[C@@H](C(=O)OC(C)(C)C)NC1=O | > 1000 | 
25 | < 1000 | < 1000 | < 1000 | C=C(C[C@H](NC(=O)OC(C)(C)C)C(=O)OC(C)(C)C)C(=O)NC1CC1 | > 1000 | 
26 | > 1000 | > 1000 | > 1000 | C=C1C[C@@H](C(=O)O)NC1=O | > 1000 | 
27 | > 1000 | < 1000 | < 1000 | C=C(C[C@H](NC(=O)OC(C)(C)C)C(=O)OC(C)(C)C)C(=O)Nc1ccccc1 | > 1000 | 
28 | > 1000 | > 1000 | > 1000 | C=C(C[C@H](NC(=O)OC(C)(C)C)C(=O)OCC)C(=O)N1CCCCC1 | > 1000 | 
29 | > 1000 | > 1000 | > 1000 | C=C(C[C@H](NC(=O)OC(C)(C)C)C(=O)OC(C)(C)C)C(=O)Nc1ccc(Cl)cc1 | > 1000 | 
30 | < 1000 | < 1000 | < 1000 | CC/C(=C(\c1ccccc1)c1ccc(OCCN(C)C)cc1)c1ccccc1 [TAMOXIFEN] |  | IC50 (MCF-10A [10]): > 1000 µM; IC50 (MCF-10A [5]): > 1000 µM
31 | > 1000 | < 1000 | > 1000 | C=C(C[C@H](NC(=O)OC(C)(C)C)C(=O)OCC)C(=O)Nc1ccc(F)cc1 | > 1000 | 
32 | > 1000 | < 1000 | > 1000 | C=C(C[C@H](NC(=O)OC(C)(C)C)C(=O)OCC)C(=O)NCc1ccc([N+](=O)[O-])cc1 | > 1000 | 
33 | > 1000 | < 1000 | > 1000 | C=C(C[C@H](NC(=O)OC(C)(C)C)C(=O)OCC)C(=O)NCc1ccccc1 | > 1000 | 
34 | > 1000 | > 1000 | > 1000 | C=C(C[C@H](NC(=O)OC(C)(C)C)C(=O)OCC)C(=O)NC1CC1 | > 1000 | 
